Results as given in ChEMBL document CHEMBL3600357 (J Med Chem, 2015).

How the values were obtained:
[1] = target: Induced myeloid leukemia cell differentiation protein Mcl-1 (Homo sapiens, UniProt Q07820); experiment: Inhibition of Mcl1 (unknown origin) assessed as inhibition of Mcl1-Noxa interaction by TR-FRET assay
[2] = Intrinsic clearance in monkey liver microsomes; assay type: ADME, Macaca mulatta; settings: rhesus monkey, read-out: CLH
Rattus norvegicus [3] = experiment: Toxicity in human SJSA1 cells xenografted dosed rat assessed as induction of histopathological changes at 30 mg/kg, po qd; assay type: organism-based, SJSA-1; settings: in vivo
How it was run: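 Daily treatment of SJSA-1 tumour-bearing rats; histopathology was performed on the 30 mg/kg daily dose group to look for compound-related findings.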

[4] = Terminal half life in beagle dog at 0.1 mg/kg, iv; assay type: ADME, organism-based, Canis lupus familiaris; settings: in vivo, read-out: beta t1/2 (converted)
[5] = AUC (0 to 24 hrs) in human SJSA1 cells xenografted rat assessed as mouse survival at 20 mg/kg, po qd; assay type: ADME, organism-based, SJSA-1; design: time < 24 hr, dose 20 mg/kg, route oral; settings: in vivo
How it was run: (§1)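 Rats bearing MDM2-amplified human SJSA-1 tumors, dosed orally either daily or 3qw (Monday, Wednesday, Friday). Plasma exposure reported as AUC0-24, plus AUC0-48 for the 3qw schedule.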

Rattus norvegicus [6] = experiment: Toxicity in human SJSA1 cells xenografted rat assessed as mouse survival at 20 mg/kg, po qd; assay type: organism-based, SJSA-1; settings: in vivo
How it was run: (§2)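 Tolerability was monitored in SJSA-1 tumour-bearing rats during the daily and 3qw (Monday, Wednesday, Friday) treatment schedules. Histopathology was done on all 3qw doses and on the 30 mg/kg daily group.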

Rattus norvegicus [7] = species: Rattus norvegicus; experiment: Toxicity in rat assessed as changes in heart parameters; assay type: organism-based; settings: in vivo
[8] = target: Baculoviral IAP repeat-containing protein 2 (Homo sapiens, UniProt Q13490); experiment: Inhibition of cIAP (unknown origin) assessed as inhibition of cIAP-BIR3 interaction by TR-FRET assay
Sequence of Baculoviral IAP repeat-containing protein 2 (Q13490 whole entry): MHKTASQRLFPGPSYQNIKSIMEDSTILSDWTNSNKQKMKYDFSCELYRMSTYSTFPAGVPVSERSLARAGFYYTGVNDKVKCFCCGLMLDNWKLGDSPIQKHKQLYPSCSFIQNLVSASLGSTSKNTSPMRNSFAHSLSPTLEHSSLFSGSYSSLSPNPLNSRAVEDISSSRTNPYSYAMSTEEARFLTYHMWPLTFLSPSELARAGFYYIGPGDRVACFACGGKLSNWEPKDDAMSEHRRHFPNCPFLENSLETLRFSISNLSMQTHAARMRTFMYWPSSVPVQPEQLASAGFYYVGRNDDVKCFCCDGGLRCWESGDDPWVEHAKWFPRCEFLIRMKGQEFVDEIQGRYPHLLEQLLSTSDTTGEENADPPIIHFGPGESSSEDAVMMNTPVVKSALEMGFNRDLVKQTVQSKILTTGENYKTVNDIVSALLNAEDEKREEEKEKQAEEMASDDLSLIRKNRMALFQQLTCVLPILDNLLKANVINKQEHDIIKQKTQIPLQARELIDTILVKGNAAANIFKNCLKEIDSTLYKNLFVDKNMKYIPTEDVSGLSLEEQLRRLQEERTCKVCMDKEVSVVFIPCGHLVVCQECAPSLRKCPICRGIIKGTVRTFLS

Rattus norvegicus [9] = experiment: Toxicity in human SJSA1 cells xenografted dosed rat assessed as drug toleration dosed orally on daily basis under q24h regime; assay type: organism-based, SJSA-1; settings: in vivo, po
How it was run: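 Rats bearing MDM2-amplified SJSA-1 human tumours, treated daily. Tolerability was monitored during treatment. Histopathology for compound-related findings was performed at the 30 mg/kg daily dose.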

Rattus norvegicus [10] = species: Rattus norvegicus; experiment: Toxicity in rat testes assessed as effect on proliferative cells; assay type: organism-based, Testis; settings: in vivo
Rattus norvegicus [11] = experiment: Toxicity in human SJSA1 cells xenografted rat assessed as change in body weight at 70 mg/kg, po dosed three times per week (reference value: 1.9 to 6.8%); assay type: organism-based, SJSA-1; settings: in vivo
[12] = Protein binding in Sprague-Dawley rat plasma by equilibrium dialysis method; assay type: ADME, cell-free; settings: read-out: PPB
How it was run: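 Rat plasma protein binding by rapid equilibrium dialysis (RED) in 100% plasma.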

Rattus norvegicus [13] = experiment: Toxicity in human SJSA1 cells xenografted rat assessed as mouse survival at 70 mg/kg, po dosed 3 times per week; assay type: organism-based, SJSA-1; settings: in vivo; how it was run: as §2
[14] = target: E3 ubiquitin-protein ligase XIAP (Homo sapiens, UniProt P98170); experiment: Inhibition of XIAP (unknown origin) assessed as inhibition of XIAP-BIR3 interaction by TR-FRET assay
Sequence of E3 ubiquitin-protein ligase XIAP (P98170 whole entry): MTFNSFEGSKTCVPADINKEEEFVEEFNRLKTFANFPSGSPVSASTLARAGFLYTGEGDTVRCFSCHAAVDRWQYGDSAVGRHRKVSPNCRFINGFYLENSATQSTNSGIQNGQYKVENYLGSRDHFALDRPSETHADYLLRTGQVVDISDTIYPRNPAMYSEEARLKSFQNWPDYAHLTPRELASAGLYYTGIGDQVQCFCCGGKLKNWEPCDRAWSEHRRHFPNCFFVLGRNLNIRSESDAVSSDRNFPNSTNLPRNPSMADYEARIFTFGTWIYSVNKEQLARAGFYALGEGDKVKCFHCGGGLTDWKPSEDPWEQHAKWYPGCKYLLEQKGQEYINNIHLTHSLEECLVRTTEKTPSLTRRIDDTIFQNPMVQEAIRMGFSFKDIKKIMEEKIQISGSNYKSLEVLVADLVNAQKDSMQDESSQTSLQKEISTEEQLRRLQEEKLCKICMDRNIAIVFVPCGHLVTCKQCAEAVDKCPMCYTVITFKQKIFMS

Rattus norvegicus [15] = experiment: Toxicity in human SJSA1 cells xenografted rat assessed as mouse survival at 30 mg/kg, po qd; assay type: organism-based, SJSA-1; settings: in vivo; how it was run: as §2
[16] = Inhibition of Ras (unknown origin) assessed as inhibition of Ras-Raf interaction by TR-FRET assay; design: species or system Homo sapiens
[17] = Inhibition of rat MDM2 by TR-FRET assay
Rattus norvegicus [18] = experiment: Toxicity in human SJSA1 cells xenografted rat assessed as change in body weight at 30 mg/kg, po qd (reference value: 1.9 to 6.8%); assay type: organism-based, SJSA-1; settings: in vivo
Canis familiaris [19] = experiment: AUC in beagle dog at 0.3 mg/kg, po; assay type: ADME, organism-based, Canis lupus familiaris; settings: in vivo
[20] = Protein binding in cynomolgus monkey plasma by equilibrium dialysis method; assay type: ADME, cell-free, Macaca fascicularis; settings: read-out: PPB
Canis familiaris [21] = experiment: Oral bioavailability in beagle dog at 0.3 mg/kg; assay type: ADME, organism-based, Canis lupus familiaris; settings: in vivo
[22] = AUC (0 to 48 hrs) in human SJSA1 cells xenografted rat assessed as mouse survival at 30 mg/kg, po dosed 3 times per week; assay type: ADME, organism-based, SJSA-1; design: time < 48 hr, dose 30 mg/kg, route oral; settings: in vivo; how it was run: as §1
HCT-116 = experiment: Inhibition of cell proliferation of human HCT116 cells expressing p53
[23] = Volume of distribution at steady state in cynomolgus monkey at 0.1 mg/kg, iv; assay type: ADME, organism-based, Macaca fascicularis; settings: in vivo, read-out: Vdss
[24] = Intrinsic clearance in human liver microsomes; assay type: ADME; settings: read-out: CLH
[25] = AUC (0 to 24 hrs) in human SJSA1 cells xenografted rat assessed as mouse survival at 10 mg/kg, po qd; assay type: ADME, organism-based, SJSA-1; design: time < 24 hr, dose 10 mg/kg, route oral; settings: in vivo; how it was run: as §1
Rattus norvegicus [26] = experiment: Terminal half life in Sprague-Dawley rat at 1 mg/kg, iv; assay type: ADME, organism-based; settings: in vivo
How it was run: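 Sprague-Dawley rats. IV dose given as a solution in NMP:PEG200 (10:90); 3 mg/kg PO given as a suspension in CMC:water:Tween (0.5:99:0.5). AUC and Cmax dose-normalized to 1 mg/kg. Mean ± SD from four rats.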

[27] = Inhibition of cell proliferation of human Saos2 cells deficient with p53 gene; settings: SAOS-2
[28] = Protein binding in beagle dog plasma by equilibrium dialysis method; assay type: ADME, cell-free, Canis lupus familiaris; settings: read-out: PPB
Rattus norvegicus [29] = experiment: Toxicity in human SJSA1 cells xenografted rat assessed as mouse survival at 30 mg/kg, po dosed 3 times per week; assay type: organism-based, SJSA-1; settings: in vivo; how it was run: as §2
[30] = Terminal half life in cynomolgus monkey at 0.1 mg/kg, iv; assay type: ADME, organism-based, Macaca fascicularis; settings: in vivo, read-out: beta t1/2 (converted)

Sequence of Induced myeloid leukemia cell differentiation protein Mcl-1 (Q07820 whole entry): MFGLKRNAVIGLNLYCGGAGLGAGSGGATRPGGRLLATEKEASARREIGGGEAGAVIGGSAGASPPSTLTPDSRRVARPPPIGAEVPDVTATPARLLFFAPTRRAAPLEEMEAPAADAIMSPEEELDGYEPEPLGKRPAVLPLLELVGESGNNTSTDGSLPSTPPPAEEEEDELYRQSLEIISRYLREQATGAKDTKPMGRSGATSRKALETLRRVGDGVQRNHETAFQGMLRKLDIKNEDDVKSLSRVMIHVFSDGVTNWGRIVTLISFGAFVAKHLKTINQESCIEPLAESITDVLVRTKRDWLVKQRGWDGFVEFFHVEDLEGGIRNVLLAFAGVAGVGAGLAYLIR

What does the source list for `COc1cc2c(cc1OC(C)C)[C@H](c1ccc(Cl)cc1)N(c1ccc(N(C)C[C@H]3CC[C@H](N4CCN(C)C(=O)C4)CC3)cc1)C(=O)C2` [CGM-097]?
IC50 [1]: > 50 µM; microsomal CLint [2]: 26.6 µL/min/mg; Activity (Rattus norvegicus [3]): Non-toxic; half-life [4]: 19.8 h; AUC at 24 h [5]: 163 µM·h; Activity (Rattus norvegicus [6]): Non-toxic; Activity (Rattus norvegicus [7]): Toxic; IC50 [8]: > 50 µM; Activity (Rattus norvegicus [9]): Non-toxic; Activity (Rattus norvegicus [10]): Non-toxic; Activity (Rattus norvegicus [11]): 7%; fraction unbound [12]: < 0.01; Activity (Rattus norvegicus [13]): Non-toxic; IC50 [14]: > 50 µM; Activity (Rattus norvegicus [15]): Non-toxic; IC50 [16]: 4.5 µM; Ki [17]: 0.0474 µM; Activity (Rattus norvegicus [18]): 4.5%; AUC (Canis familiaris [19]): 5.993 µM·h; fraction unbound [20]: < 0.01; F (Canis familiaris [21]): 74%; AUC at 48 h [22]: 381 µM·h; IC50 (HCT-116): 0.454 µM; Vd [23]: 2 L/kg; microsomal CLint [24]: 52.3 µL/min/mg; AUC at 24 h [25]: 61 µM·h; beta t1/2 (Rattus norvegicus [26]): 12.1 h; IC50 [27]: 20.5 µM; fraction unbound [28]: < 0.01; Activity (Rattus norvegicus [29]): Non-toxic; half-life [30]: 8.3 h
